Test system: Human immunodeficiency virus 1
Test: Antiviral activity against HIV1 3B harboring reverse transcriptase Y188L mutant infected in human MT4 cells assessed as protection against virus induced cytotoxicity after 5 days by MTT assay
Type: functional, cell-based
Details: Human immunodeficiency virus 1, 3B, MT4, 120 h
Procedure, shortened: (§1)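 MTT cytopathicity assay in MT-4 cells (6 × 10^5 cells/mL). Compounds serially diluted 5-fold in triplicate wells, run in parallel on infected and mock-infected cells. Virus added at 100−300 CCID50 per well. Viability read spectrophotometrically at 540 and 690 nm after 5 days, using the median OD of three wells. EC50 is the concentration giving 50% protection from viral cytopathogenicity.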

Compound | EC50
Cc1cc(C)c(Oc2nc(NC3CCN(Cc4ccc([N+](=O)[O-])cc4)CC3)nc3ccsc23)c(C)c1 | 0.262 µM
CCOC(=O)c1ccc(CN2CCC(Nc3nc(Oc4c(C)cc(C#N)cc4C)c4sccc4n3)CC2)cc1 | 4.67 µM
Cc1cc(C#N)cc(C)c1Oc1nc(NC2CCN(Cc3cccc(C(N)=O)c3)CC2)nc2ccsc12 | 0.0583 µM

Test system: not listed separately
Test: Selectivity index, ratio of CC50 for human mock-infected MT4 cells to EC50 for HIV1 3B harboring reverse transcriptase Y188L mutant infected in human MT4 cells
Type: toxicity, cell-based
Details: MT4 cells (mock-infected for CC50, HIV-1 infected for EC50)
Procedure, shortened: (§2)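 Selectivity index is CC50/EC50. CC50 is the concentration that reduces OD540 of mock-infected MT-4 cells by 50% in the 5-day MTT assay. EC50 is the 50% protection from virus-induced cytopathicity, measured in parallel on infected wells.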

Compound | selectivity ratio
Cc1cc(C)c(Oc2nc(NC3CCN(Cc4ccc([N+](=O)[O-])cc4)CC3)nc3ccsc23)c(C)c1 | 24
CCOC(=O)c1ccc(CN2CCC(Nc3nc(Oc4c(C)cc(C#N)cc4C)c4sccc4n3)CC2)cc1 | > 49
Cc1cc(C#N)cc(C)c1Oc1nc(NC2CCN(Cc3cccc(C(N)=O)c3)CC2)nc2ccsc12 | > 836

Test system: not listed separately
Test: Cytotoxicity against human mock-infected MT4 cells assessed as reduction in cell viability after 5 days by MTT assay
Type: toxicity, cell-based
Details: not given
Procedure, shortened: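 Mock-infected MT-4 cells (6 × 10^5 cells/mL at seeding) with serial 5-fold compound dilutions in triplicate wells. Viability read by MTT after 5 days, absorbance at 540 and 690 nm, median OD of three wells. CC50 is the concentration reducing OD540 of mock-infected cells by 50%.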

Compound | CC50 at 120 h
Cc1cc(C)c(Oc2nc(NC3CCN(Cc4ccc([N+](=O)[O-])cc4)CC3)nc3ccsc23)c(C)c1 | 6.39 µM
CCOC(=O)c1ccc(CN2CCC(Nc3nc(Oc4c(C)cc(C#N)cc4C)c4sccc4n3)CC2)cc1 | ≥ 231 µM
Cc1cc(C#N)cc(C)c1Oc1nc(NC2CCN(Cc3cccc(C(N)=O)c3)CC2)nc2ccsc12 | > 48.8 µM

Test system: Human immunodeficiency virus 1
Test: Antiviral activity against HIV1 3B harboring reverse transcriptase F227L/V106A double mutant infected in human MT4 cells assessed as protection against virus induced cytotoxicity after 5 days by MTT assay
Type: functional, cell-based
Details: Human immunodeficiency virus 1, 3B, MT4, 120 h
Procedure, shortened: as §1

Compound | EC50
Cc1cc(C)c(Oc2nc(NC3CCN(Cc4ccc([N+](=O)[O-])cc4)CC3)nc3ccsc23)c(C)c1 | > 6.39 µM
CCOC(=O)c1ccc(CN2CCC(Nc3nc(Oc4c(C)cc(C#N)cc4C)c4sccc4n3)CC2)cc1 | 12.8 µM
Cc1cc(C#N)cc(C)c1Oc1nc(NC2CCN(Cc3cccc(C(N)=O)c3)CC2)nc2ccsc12 | 0.13 µM

Test system: not listed separately
Test: Selectivity index, ratio of CC50 for human mock-infected MT4 cells to EC50 for HIV1 3B harboring reverse transcriptase F227L/V106A double mutant infected in human MT4 cells
Type: toxicity, cell-based
Details: MT4 cells (mock-infected for CC50, HIV-1 infected for EC50)
Procedure, shortened: as §2

Compound | selectivity ratio
Cc1cc(C)c(Oc2nc(NC3CCN(Cc4ccc([N+](=O)[O-])cc4)CC3)nc3ccsc23)c(C)c1 | < 1
CCOC(=O)c1ccc(CN2CCC(Nc3nc(Oc4c(C)cc(C#N)cc4C)c4sccc4n3)CC2)cc1 | > 20
Cc1cc(C#N)cc(C)c1Oc1nc(NC2CCN(Cc3cccc(C(N)=O)c3)CC2)nc2ccsc12 | > 374

Test system: not listed separately
Test: Selectivity index, ratio of CC50 for human mock-infected MT4 cells to EC50 for HIV1 3B harboring reverse transcriptase L100I mutant infected in human MT4 cells
Type: toxicity, cell-based
Details: MT4 cells (mock-infected for CC50, HIV-1 infected for EC50)
Procedure, shortened: as §2

Compound | selectivity ratio
Cc1cc(C)c(Oc2nc(NC3CCN(Cc4ccc([N+](=O)[O-])cc4)CC3)nc3ccsc23)c(C)c1 | < 1
CCOC(=O)c1ccc(CN2CCC(Nc3nc(Oc4c(C)cc(C#N)cc4C)c4sccc4n3)CC2)cc1 | > 20
Cc1cc(C#N)cc(C)c1Oc1nc(NC2CCN(Cc3cccc(C(N)=O)c3)CC2)nc2ccsc12 | > 975

Test system: Human immunodeficiency virus 1
Test: Antiviral activity against wild type HIV1 3B harboring reverse transcriptase infected in human MT4 cells assessed as protection against virus induced cytotoxicity after 5 days by MTT assay
Type: functional, cell-based
Details: Human immunodeficiency virus 1, 3B, MT4, 120 h
Procedure, shortened: as §1, with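 “wells.” for “wells. EC50 is the concentration giving 50% protection from viral cytopathogenicity.”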

Compound | EC50
Cc1cc(C)c(Oc2nc(NC3CCN(Cc4ccc([N+](=O)[O-])cc4)CC3)nc3ccsc23)c(C)c1 | 0.0318 µM
CCOC(=O)c1ccc(CN2CCC(Nc3nc(Oc4c(C)cc(C#N)cc4C)c4sccc4n3)CC2)cc1 | 0.161 µM
Cc1cc(C#N)cc(C)c1Oc1nc(NC2CCN(Cc3cccc(C(N)=O)c3)CC2)nc2ccsc12 | 0.0025 µM

Test system: Human immunodeficiency virus 1
Test: Antiviral activity against HIV1 3B harboring reverse transcriptase K103N mutant infected in human MT4 cells assessed as protection against virus induced cytotoxicity after 5 days by MTT assay
Type: functional, cell-based
Details: Human immunodeficiency virus 1, 3B, MT4, 120 h
Procedure, shortened: as §1

Compound | EC50
Cc1cc(C)c(Oc2nc(NC3CCN(Cc4ccc([N+](=O)[O-])cc4)CC3)nc3ccsc23)c(C)c1 | 0.0534 µM
CCOC(=O)c1ccc(CN2CCC(Nc3nc(Oc4c(C)cc(C#N)cc4C)c4sccc4n3)CC2)cc1 | 0.511 µM
Cc1cc(C#N)cc(C)c1Oc1nc(NC2CCN(Cc3cccc(C(N)=O)c3)CC2)nc2ccsc12 | 0.0103 µM

Test system: Human immunodeficiency virus 1
Test: Antiviral activity against HIV1 3B harboring reverse transcriptase E138K mutant infected in human MT4 cells assessed as protection against virus induced cytotoxicity after 5 days by MTT assay
Type: functional, cell-based
Details: Human immunodeficiency virus 1, 3B, MT4, 120 h
Procedure, shortened: as §1

Compound | EC50
Cc1cc(C)c(Oc2nc(NC3CCN(Cc4ccc([N+](=O)[O-])cc4)CC3)nc3ccsc23)c(C)c1 | 0.126 µM
CCOC(=O)c1ccc(CN2CCC(Nc3nc(Oc4c(C)cc(C#N)cc4C)c4sccc4n3)CC2)cc1 | 1.02 µM
Cc1cc(C#N)cc(C)c1Oc1nc(NC2CCN(Cc3cccc(C(N)=O)c3)CC2)nc2ccsc12 | 0.0138 µM

Test system: not listed separately
Test: Antiviral activity against HIV2 ROD harboring reverse transcriptase infected in human MT4 cells assessed as protection against virus induced cytotoxicity after 5 days by MTT assay
Type: functional, cell-based, Human immunodeficiency virus type 2 (ISOLATE ROD)
Details: Human immunodeficiency virus 2, MT4, 120 h
Procedure, shortened: as §1

Compound | EC50
Cc1cc(C)c(Oc2nc(NC3CCN(Cc4ccc([N+](=O)[O-])cc4)CC3)nc3ccsc23)c(C)c1 | > 6.39 µM
CCOC(=O)c1ccc(CN2CCC(Nc3nc(Oc4c(C)cc(C#N)cc4C)c4sccc4n3)CC2)cc1 | > 231 µM
Cc1cc(C#N)cc(C)c1Oc1nc(NC2CCN(Cc3cccc(C(N)=O)c3)CC2)nc2ccsc12 | > 48.8 µM

Test system: not listed separately
Test: Selectivity index, ratio of CC50 for human mock-infected MT4 cells to EC50 for HIV1 3B harboring reverse transcriptase K103N mutant infected in human MT4 cells
Type: toxicity, cell-based
Details: MT4 cells (mock-infected for CC50, HIV-1 infected for EC50)
Procedure, shortened: as §2

Compound | selectivity ratio
Cc1cc(C)c(Oc2nc(NC3CCN(Cc4ccc([N+](=O)[O-])cc4)CC3)nc3ccsc23)c(C)c1 | 120
CCOC(=O)c1ccc(CN2CCC(Nc3nc(Oc4c(C)cc(C#N)cc4C)c4sccc4n3)CC2)cc1 | > 446
Cc1cc(C#N)cc(C)c1Oc1nc(NC2CCN(Cc3cccc(C(N)=O)c3)CC2)nc2ccsc12 | > 4710

Test system: not listed separately
Test: Selectivity index, ratio of CC50 for human mock-infected MT4 cells to EC50 for wild type HIV1 3B harboring reverse transcriptase infected in human MT4 cells
Type: toxicity, cell-based
Details: MT4 cells (mock-infected for CC50, HIV-1 infected for EC50)
Procedure, shortened: as §2

Compound | selectivity ratio
Cc1cc(C)c(Oc2nc(NC3CCN(Cc4ccc([N+](=O)[O-])cc4)CC3)nc3ccsc23)c(C)c1 | 201
CCOC(=O)c1ccc(CN2CCC(Nc3nc(Oc4c(C)cc(C#N)cc4C)c4sccc4n3)CC2)cc1 | ≥ 1440
Cc1cc(C#N)cc(C)c1Oc1nc(NC2CCN(Cc3cccc(C(N)=O)c3)CC2)nc2ccsc12 | > 19200

Test system: Human immunodeficiency virus 1
Test: Antiviral activity against HIV1 3B harboring reverse transcriptase L100I mutant infected in human MT4 cells assessed as protection against virus induced cytotoxicity after 5 days by MTT assay
Type: functional, cell-based
Details: Human immunodeficiency virus 1, 3B, MT4, 120 h
Procedure, shortened: as §1

Compound | EC50
Cc1cc(C)c(Oc2nc(NC3CCN(Cc4ccc([N+](=O)[O-])cc4)CC3)nc3ccsc23)c(C)c1 | > 6.39 µM
CCOC(=O)c1ccc(CN2CCC(Nc3nc(Oc4c(C)cc(C#N)cc4C)c4sccc4n3)CC2)cc1 | 11.3 µM
Cc1cc(C#N)cc(C)c1Oc1nc(NC2CCN(Cc3cccc(C(N)=O)c3)CC2)nc2ccsc12 | 0.05 µM

Test system: not listed separately
Test: Selectivity index, ratio of CC50 for human mock-infected MT4 cells to EC50 for HIV1 3B harboring reverse transcriptase Y181C mutant infected in human MT4 cells
Type: toxicity, cell-based
Details: MT4 cells (mock-infected for CC50, HIV-1 infected for EC50)
Procedure, shortened: as §2

Compound | selectivity ratio
Cc1cc(C)c(Oc2nc(NC3CCN(Cc4ccc([N+](=O)[O-])cc4)CC3)nc3ccsc23)c(C)c1 | 32
CCOC(=O)c1ccc(CN2CCC(Nc3nc(Oc4c(C)cc(C#N)cc4C)c4sccc4n3)CC2)cc1 | > 62
Cc1cc(C#N)cc(C)c1Oc1nc(NC2CCN(Cc3cccc(C(N)=O)c3)CC2)nc2ccsc12 | > 984

Test system: not listed separately
Test: Selectivity index, ratio of CC50 for human mock-infected MT4 cells to EC50 for HIV1 3B harboring reverse transcriptase E138K mutant infected in human MT4 cells
Type: toxicity, cell-based
Details: MT4 cells (mock-infected for CC50, HIV-1 infected for EC50)
Procedure, shortened: as §2

Compound | selectivity ratio
Cc1cc(C)c(Oc2nc(NC3CCN(Cc4ccc([N+](=O)[O-])cc4)CC3)nc3ccsc23)c(C)c1 | 51
CCOC(=O)c1ccc(CN2CCC(Nc3nc(Oc4c(C)cc(C#N)cc4C)c4sccc4n3)CC2)cc1 | > 227
Cc1cc(C#N)cc(C)c1Oc1nc(NC2CCN(Cc3cccc(C(N)=O)c3)CC2)nc2ccsc12 | > 3510

Test system: not listed separately
Test: Selectivity index, ratio of CC50 for human mock-infected MT4 cells to EC50 for HIV1 RES056 harboring reverse transcriptase K103N/Y181C double mutant infected in human MT4 cells
Type: toxicity, cell-based
Details: MT4 cells (mock-infected for CC50, HIV-1 infected for EC50)
Procedure, shortened: as §2

Compound | selectivity ratio
Cc1cc(C)c(Oc2nc(NC3CCN(Cc4ccc([N+](=O)[O-])cc4)CC3)nc3ccsc23)c(C)c1 | < 1
CCOC(=O)c1ccc(CN2CCC(Nc3nc(Oc4c(C)cc(C#N)cc4C)c4sccc4n3)CC2)cc1 | 1
Cc1cc(C#N)cc(C)c1Oc1nc(NC2CCN(Cc3cccc(C(N)=O)c3)CC2)nc2ccsc12 | 1

Test system: Human immunodeficiency virus 1
Test: Antiviral activity against HIV1 3B harboring reverse transcriptase Y181C mutant infected in human MT4 cells assessed as protection against virus induced cytotoxicity after 5 days by MTT assay
Type: functional, cell-based
Details: Human immunodeficiency virus 1, 3B, MT4, 120 h
Procedure, shortened: as §1, with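 “wells.” for “wells. EC50 is the concentration giving 50% protection from viral cytopathogenicity.”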

Compound | EC50
Cc1cc(C)c(Oc2nc(NC3CCN(Cc4ccc([N+](=O)[O-])cc4)CC3)nc3ccsc23)c(C)c1 | 0.2 µM
CCOC(=O)c1ccc(CN2CCC(Nc3nc(Oc4c(C)cc(C#N)cc4C)c4sccc4n3)CC2)cc1 | 3.71 µM
Cc1cc(C#N)cc(C)c1Oc1nc(NC2CCN(Cc3cccc(C(N)=O)c3)CC2)nc2ccsc12 | 0.0495 µM

Reference: ChEMBL document CHEMBL3853327 (J Med Chem, 2016)
